The values that follow come from ChEMBL document CHEMBL4014264, “Benzoyltyramine Alkaloids Atalantums A-G from the Peels of Atalantia monophylla and Their Cytotoxicity against Cholangiocarcinoma Cell Lines” (J Nat Prod, 2017).

Assay [1] is described as follows: Cytotoxicity against human KKU-M214 cells assessed as reduction in cell viability after 72 hrs by SRB assay. The assay is classed as functional, cell-based. The following applies: KKU-M214, 72 h. In a few lines:
(§1)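 Cholangiocarcinoma cells seeded at (1−2) × 10^4 cells/well, grown 24 h at 37 °C, then dosed in triplicate to final 0.025−20 μg/well, with 0.1% DMSO solvent control. Starting plates read after 1 h, treated plates after 72 h, by SRB. Viability % = (OD treated day 3 − OD start)/(OD control day 3 − OD start) × 100. IC50 taken from dose–response curves.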

A short description of assay [2]: Cytotoxicity against human KKU-M213 cells assessed as reduction in cell viability after 72 hrs by SRB assay. The following applies: KKU-M213, 72 h. The assay is classed as functional, cell-based. In a few lines:
as §1

Assay [3] is described as follows: Cytotoxicity against human KKU-M156 cells assessed as reduction in cell viability after 72 hrs by SRB assay. The class given is functional, cell-based. The following applies: KKU-M156, 72 h. The method in brief:
as §1

The nature of assay [4]: Potency index, ratio of ellipticine IC50 to compound IC50 for human KKU-M156 cells. The assay is classed as functional.

In the case of `CCCCCCCCCCCCCCCC(=O)OC(CC1OC1(C)C)/C(C)=C/COc1ccc(CCNC(=O)c2ccccc2)cc1` (stereo unspecified), the figures for the IC50 in assay [1], in assay [2] and in assay [3] were 14.9 µM, 2.71 µM and 21 µM, respectively.

Consider `C/C(=C\COc1ccc(CCNC(=O)c2ccccc2)cc1)C(O)CC(O)C(C)(C)O` (stereo unspecified), for which the IC50 in assay [1] was 11.1 µM; in assay [2] it was 25.8 µM; in assay [3], 26.8 µM.

Regarding `CC(=O)OC(CC1OC1(C)C)/C(C)=C/COc1ccc(CCNC(=O)c2ccccc2)cc1` (stereo unspecified), the results for the IC50 in assay [1], in assay [2] and in assay [3] were 31.5 µM, 11.1 µM and 29.1 µM, respectively.

Consider `CC(=O)OC(CC(O)C(C)(C)O)/C(C)=C/COc1ccc(CCNC(=O)c2ccccc2)cc1` (stereo unspecified), for which the results for the IC50 in assay [1], in assay [2] and in assay [3] were 44.5 µM, 28.8 µM and 49.7 µM, respectively.

Turning to `CCCCCCCCCCCCCCCC(=O)OC(CC(OC(C)=O)C(C)(C)O)/C(C)=C/COc1ccc(CCNC(=O)c2ccccc2)cc1` (racemic), the IC50 in assay [1] came to 3.06 µM; in assay [2], 34.8 µM; in assay [3] it was 22 µM.

For `CCCCCCCCCCCCCCCC(=O)OC(C)(C)C(O)CC(O)/C(C)=C/COc1ccc(CCNC(=O)c2ccccc2)cc1` (racemic), the figures for the IC50 in assay [1], in assay [2] and in assay [3] were 20.5 µM, 16.1 µM and 31.5 µM, respectively.

In the case of `CCCCCCCCCCCCCC(=O)OC(CC(OC(C)=O)C(C)(C)O)/C(C)=C/COc1ccc(CCNC(=O)c2ccccc2)cc1` (racemic), the IC50 in assay [1] came to 24 µM; in assay [2] it was 2.36 µM; in assay [3] it was 24.5 µM.

Take `CCCCCCCCCCCCCCCC(=O)OC(CC(O)C(C)(C)O)/C(C)=C/COc1ccc(CCNC(=O)c2ccccc2)cc1` (racemic): the results for the IC50 in assay [1], in assay [2] and in assay [3] were 27.4 µM, 5.63 µM and 2.8 µM, respectively.

On to `C/C(=C\COc1ccc(CCNC(=O)c2ccccc2)cc1)C1CC(O)C(C)(C)O1` (racemic), for which the IC50 turned out to be 7.37 µM in assay [1], 12.2 µM in assay [2] and 21.5 µM in assay [3].

In the case of `CCCCCCCCCCCCCCCCCC(=O)OC(CC(OC(C)=O)C(C)(C)O)/C(C)=C/COc1ccc(CCNC(=O)c2ccccc2)cc1` (racemic), the IC50 in assay [1] was determined as 12.4 µM; in assay [2], 29.1 µM; in assay [3] it was 24 µM.

As to `CCCCCCCCCCCCCCCC(=O)OC(CC(O)/C(C)=C/COc1ccc(CCNC(=O)c2ccccc2)cc1)C(C)(C)O` (racemic), the IC50 was found to be 8.44 µM in assay [1], 23.5 µM in assay [2] and 1.97 µM in assay [3]. Besides, the “Ratio IC50” value in assay [4] is recorded as 4.7.

In the case of `Cc1c2ccncc2c(C)c2c1[nH]c1ccccc12` [ELLIPTECINE], the IC50 in assay [2] was determined as 6.58 µM.

Take `O=c1[nH]cc(F)c(=O)[nH]1` [FLUOROURACIL]: the IC50 in assay [1] is 3.76 µM.
